{"source": "ChEMBL document CHEMBL1132709", "about": "“Novel cyclopropapyrroloindole derivative (AT-3510) bearing methoxycarbonyl and trifluoromethyl groups” (J Med Chem, 1999)", "key": {"Mus musculus [1]": {"test_system": "Mus musculus", "assay": "In vivo antitumor activity (0.25 mg/Kg) is the measure of tumor growth inhibition of colon 26 murine […] cells.", "assay_type": "functional", "outline": "(§1)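 Colon 26 cells (10^6/mouse) inoculated sc into male CDF1 mice on day 0; drug given iv on day 7. Read-out is percentage tumor growth inhibition versus the untreated group.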"}, "HeLa": {"test_system": "HeLa", "assay": "Concentration required to inhibit the growth of HeLaS3 human uterine cervix carcinoma cells by 50%", "assay_type": "functional, cell-based"}, "Mus musculus [2]": {"test_system": "Mus musculus", "assay": "In vivo antitumor activity (0.5 mg/Kg) is the measure of tumor growth inhibition of colon 26 murine […] cells.", "assay_type": "functional", "outline": "as §1"}, "P338": {"test_system": "P338", "assay": "In vitro concentration required to inhibit the growth of […] murine leukemia cells by 50%", "assay_type": "functional, cell-based", "settings": "Mus musculus"}, "Mus musculus [3]": {"test_system": "Mus musculus", "assay": "In vivo antitumor activity (0.125 mg/Kg) is the measure of tumor growth inhibition of colon 26 murine […] cells.", "assay_type": "functional", "outline": "as §1"}, "Mus musculus [4]": {"test_system": "Mus musculus", "assay": "In vivo antitumor activity (0.125 mg/Kg) is the measure of increase in life span of mice bearing P388 murine leukemia cells", "assay_type": "functional"}, "Mus musculus [5]": {"test_system": "Mus musculus", "assay": "In vivo antitumor activity (0.125 mg/Kg) is the measure of tumor growth inhibition in mice bearing S180 murine sarcoma cells", "assay_type": "functional, CCRF S-180"}, "Mus musculus [6]": {"test_system": "Mus musculus", "assay": "In vivo antitumor activity (0.25 mg/Kg) is the measure of increase in life span of mice bearing P388 murine leukemia cells; 2/2 cured mice (>60-day survivors)", "assay_type": "functional, organism-based"}, "Mus musculus [7]": {"test_system": "Mus musculus", "assay": "In vivo antitumor activity (0.584 mg/kg) is the measure of tumor growth inhibition of human tumor xenograft WiDr (colon) implanted sc in mice.", "assay_type": "functional", "outline": "(§2)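 Tumor fragments (2–3 mm3) implanted sc into female BALB/cA Jcl-nu mice on day 0. A single iv dose was given once tumor volume reached about 100 mm3. Read-out is percentage of maximum tumor growth inhibition versus the untreated group.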"}, "Mus musculus [8]": {"test_system": "Mus musculus", "assay": "In vivo antitumor activity (0.584 mg/kg) is the measure of tumor growth inhibition of human tumor xenograft HCT116 (colon) implanted sc in mice.", "assay_type": "functional", "outline": "as §2"}, "Mus musculus [9]": {"test_system": "Mus musculus", "assay": "In vivo antitumor activity (0.584 mg/kg) is the measure of tumor growth inhibition of human tumor xenograft NUGC-3 (stomach) implanted sc in mice.", "assay_type": "functional", "outline": "as §2"}, "Mus musculus [10]": {"test_system": "Mus musculus", "assay": "In vivo antitumor activity (0.584 mg/kg) is the measure of tumor growth inhibition of human tumor xenograft DLD-1 (colon) implanted sc in mice.", "assay_type": "functional", "outline": "as §2"}, "Mus musculus [11]": {"test_system": "Mus musculus", "assay": "In vivo antitumor activity (9.81 mg/kg) is the measure of tumor growth inhibition of human tumor xenograft DLD-1 (colon) implanted sc in mice.", "assay_type": "functional, organism-based", "outline": "as §2"}, "Mus musculus [12]": {"test_system": "Mus musculus", "assay": "In vivo antitumor activity (9.81 mg/kg) is the measure of tumor growth inhibition of human tumor xenograft HCT116 (colon) implanted sc in mice.", "assay_type": "functional, organism-based", "outline": "as §2"}, "Mus musculus [13]": {"test_system": "Mus musculus", "assay": "In vivo antitumor activity (9.81 mg/kg) is the measure of tumor growth inhibition of human tumor xenograft NUGC-3 (stomach) implanted sc in mice.", "assay_type": "functional, organism-based", "outline": "as §2"}, "Mus musculus [14]": {"test_system": "Mus musculus", "assay": "In vivo antitumor activity (9.81 mg/kg) is the measure of tumor growth inhibition of human tumor xenograft WiDr (colon) implanted sc in mice.", "assay_type": "functional, organism-based", "outline": "as §2"}}, "data": [{"compound": "COC(=O)c1c(C(F)(F)F)[nH]c2c(O)cc3c(c12)[C@H](CCl)CN3C(=O)c1cc2cc(NC(=O)c3cc4cccc(OC)c4cn3)ccc2[nH]1", "note": "(racemic)", "values": [{"measurement": "TGI", "setting": "Mus musculus [1]", "result": 90, "unit": "%"}, {"measurement": "IC50", "setting": "HeLa", "result": 0.51, "unit": "ng/mL"}]}, {"compound": "COC(=O)c1c(C(F)(F)F)[nH]c2c(O)cc3c(c12)[C@H](CCl)CN3C(=O)c1cc2cc(NC(=O)c3cnc4ccccc4c3)ccc2[nH]1", "note": "(racemic)", "values": [{"measurement": "TGI", "setting": "Mus musculus [2]", "result": 84, "unit": "%"}, {"measurement": "IC50", "setting": "HeLa", "result": 1.5, "unit": "ng/mL"}]}, {"compound": "COC(=O)c1c(C(F)(F)F)[nH]c2c(O)cc3c(c12)[C@H](CCl)CN3C(=O)c1cc2cc(NC(=O)c3cc4ccc(OC)cc4o3)ccc2[nH]1", "note": "(racemic)", "values": [{"measurement": "TGI", "setting": "Mus musculus [2]", "result": 94, "unit": "%"}, {"measurement": "IC50", "setting": "HeLa", "result": 0.12, "unit": "ng/mL"}]}, {"compound": "COC(=O)c1[nH]c2c(c1C(=O)OC)[C@@]13C[C@@H]1CN(C(=O)c1cc4cc(NC(=O)c5cc6ccccc6o5)ccc4[nH]1)C3=CC2=O", "note": "(racemic)", "values": [{"measurement": "IC50", "setting": "P338", "result": 0.66, "unit": "ng/mL"}]}, {"compound": "COC(=O)c1c(C(F)(F)F)[nH]c2c1[C@@]13C[C@@H]1CN(C(=O)c1cc4cc(OC)c(OC)c(OC)c4[nH]1)C3=CC2=O", "note": "(racemic)", "values": [{"measurement": "IC50", "setting": "P338", "result": 0.24, "unit": "ng/mL"}]}, {"compound": "COC(=O)c1c(C(F)(F)F)[nH]c2c(O)cc3c(c12)[C@H](CCl)CN3C(=O)c1cc2cc(OC)c(OC)c(OC)c2o1", "note": "(racemic)", "values": [{"measurement": "TGI", "setting": "Mus musculus [2]", "result": 75, "unit": "%"}, {"measurement": "IC50", "setting": "HeLa", "result": 0.12, "unit": "ng/mL"}]}, {"compound": "COC(=O)c1c(C(F)(F)F)[nH]c2c(O)cc3c(c12)[C@H](CCl)CN3C(=O)c1cc2c(OC)c(OC)c(OC)cc2[nH]1", "note": "(racemic)", "values": [{"measurement": "IC50", "setting": "HeLa", "result": 32, "unit": "ng/mL"}]}, {"compound": "COC(=O)c1c(C(F)(F)F)[nH]c2c(O)cc3c(c12)[C@H](CCl)CN3C(=O)c1cc2cc(NC(=O)c3cc4cc(OC)ccc4o3)ccc2[nH]1", "note": "(racemic)", "values": [{"measurement": "TGI", "setting": "Mus musculus [2]", "result": 94, "unit": "%"}, {"measurement": "IC50", "setting": "HeLa", "result": 0.064, "unit": "ng/mL"}]}, {"compound": "COC(=O)c1c(C(F)(F)F)[nH]c2c(O)cc3c(c12)[C@H](CCl)CN3C(=O)c1cc2cc(NC(=O)c3cc4ccccc4o3)ccc2[nH]1", "note": "(racemic)", "values": [{"measurement": "TGI", "setting": "Mus musculus [2]", "result": 85, "unit": "%"}, {"measurement": "IC50", "setting": "HeLa", "result": 0.53, "unit": "ng/mL"}]}, {"compound": "COC(=O)c1c(C)[nH]c2c1[C@@]13C[C@@H]1CN(C(=O)c1cc4cc(OC)c(OC)c(OC)c4[nH]1)C3=CC2=O", "note": "(racemic)", "values": [{"measurement": "IC50", "setting": "P338", "result": 0.34, "unit": "ng/mL"}]}, {"compound": "COC(=O)c1c(C(F)(F)F)[nH]c2c(O)cc3c(c12)[C@H](CCl)CN3C(=O)c1cc2cc(NC(=O)c3cc4cc(OC)ccc4cn3)ccc2[nH]1", "note": "(racemic)", "values": [{"measurement": "TGI", "setting": "Mus musculus [1]", "result": 90, "unit": "%"}, {"measurement": "IC50", "setting": "HeLa", "result": 0.18, "unit": "ng/mL"}]}, {"compound": "COC(=O)c1c(C(F)(F)F)[nH]c2c1[C@@]13C[C@@H]1CN(C(=O)c1cc4cc(OC)ccc4[nH]1)C3=CC2=O", "note": "(racemic)", "values": [{"measurement": "IC50", "setting": "P338", "result": 0.23, "unit": "ng/mL"}]}, {"compound": "COC(=O)c1c(C(F)(F)F)[nH]c2c(O)cc3c(c12)[C@H](CCl)CN3C(=O)c1cc2cc(NC(=O)c3cc4c(OC)cccc4cn3)ccc2[nH]1", "note": "(racemic)", "values": [{"measurement": "TGI", "setting": "Mus musculus [3]", "result": 67, "unit": "%"}, {"measurement": "IC50", "setting": "HeLa", "result": 0.2, "unit": "ng/mL"}]}, {"compound": "Cc1c[nH]c2c1[C@@]13C[C@@H]1CN(C(=O)c1cc4cc(NC(=O)c5cc6ccccc6[nH]5)ccc4[nH]1)C3=CC2=O", "note": "(racemic)", "values": [{"measurement": "ILS", "setting": "Mus musculus [4]", "result": 210, "unit": "%"}, {"measurement": "TGI", "setting": "Mus musculus [5]", "result": 86, "unit": "%"}, {"measurement": "IC50", "setting": "P338", "result": 0.028, "unit": "ng/mL"}]}, {"compound": "COC(=O)c1[nH]c2c(c1C(=O)OC)[C@@]13C[C@@H]1CN(C(=O)c1cc4cc(NC(=O)c5cc6ccccc6[nH]5)ccc4[nH]1)C3=CC2=O", "note": "(racemic)", "values": [{"measurement": "IC50", "setting": "P338", "result": 0.31, "unit": "ng/mL"}]}, {"compound": "COC(=O)c1c(C(F)(F)F)[nH]c2c1[C@@]13C[C@@H]1CN(C(=O)c1cc4cc(NC(=O)c5cc6ccccc6o5)ccc4[nH]1)C3=CC2=O", "note": "(racemic)", "values": [{"measurement": "ILS", "setting": "Mus musculus [6]", "result": "2/2 cured mice (>60-day survivors)"}]}, {"compound": "CCN(CC)c1ccc2cc(C(=O)Nc3ccc4[nH]c(C(=O)N5C[C@@H](CCl)c6c5cc(OC(=O)Nc5ccccc5)c5[nH]cc(C)c65)cc4c3)oc2c1", "note": "[CARZELESIN]", "values": [{"measurement": "TGI", "setting": "Mus musculus [7]", "result": 56, "unit": "%"}, {"measurement": "TGI", "setting": "Mus musculus [8]", "result": 82, "unit": "%"}, {"measurement": "TGI", "setting": "Mus musculus [9]", "result": 98, "unit": "%"}, {"measurement": "TGI", "setting": "Mus musculus [10]", "result": 79, "unit": "%"}]}, {"compound": "CISPLATIN", "values": [{"measurement": "TGI", "setting": "Mus musculus [11]", "result": 25, "unit": "%"}, {"measurement": "TGI", "setting": "Mus musculus [12]", "result": 34, "unit": "%"}, {"measurement": "TGI", "setting": "Mus musculus [13]", "result": 87, "unit": "%"}, {"measurement": "TGI", "setting": "Mus musculus [14]", "result": 44, "unit": "%"}]}]}
